Screening data from PubChem.
Sampled rows, rich in hits. Any-hit rate of the full collection: about 2.4%.
PGC1a acetyl inh = inhibitors of PGC1a acetylation signal, primary screen, cell-based, U2OS, AlphaScreen, inhibitor mode | AlphaScreen anti-acetyl-lysine; with virally co-expressed GCN5 acetyltransferase | inhibition, % at 15.6 µM | hit rate 0.17% among 350,000 | AID 651687, 2012;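 active = every replicate shows inhibition of at least 40%; inconclusive = mean inhibition at least 40% but some replicate below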;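 note: 0% = neutral control wells and 100% = positive control wells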
ARNT TACC3 PPI = disruptors of ARNT/TACC3 protein interaction, primary screen, biochemical, AlphaScreen, single concentration. Transforming acidic coiled-coil-containing protein 3 (Homo sapiens), Q9Y6A5. inhibition, % at 9.99 µM. hit rate 0.66% among 390,000. AlphaScreen His-ARNT PAS-B/GST-TACC3 binding, luminescence; TACC3 fragment carries E629A point mutation;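 active = mean inhibition of replicates at least 50% and at least half of replicates each reaching 50%; inconclusive = half or more replicates reach 50% but mean below 50%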;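 note: 0% = complete ARNT plus TACC3 wells and 100% = ARNT alone without TACC3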
Ecoli rRNA inh = reduced GFP signal of wild-type E. coli, primary screen, bacterial rRNA inhibitor project, GFP/RFP fluorescence, OD600, single point. E. coli WT GFP vs humanized-ribosome RFP mutants, 24 h; active compounds read low; DMSO median 0, no signal -100. GFP signal change (wild-type ribosome), % (test concentration not listed). hit rate 1.6% among 350,000. AID 720706, 2013;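 active = significant combined selectivity score with lowered wild-type GFP, culture density cut under 30%, mutant RFP and density less affected; inactive = any of these conditions unmet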
S100A4 inh HTS = inhibitors of S100A4-myosin IIA peptide binding, primary screen, biochemical, fluorescence polarization, TAMRA-MyoIIA peptide; hit rate 0.14% among 360,000; inhibition, % at 10.7 µM; AID 652163, 2013;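 active = mean inhibition of at least 70% across replicates, with every replicate also reaching that level; inconclusive = mean inhibition reaches 70% but some replicates fall short; inactive = mean inhibition below 70%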
Target sequence (P26447 whole entry, looked up): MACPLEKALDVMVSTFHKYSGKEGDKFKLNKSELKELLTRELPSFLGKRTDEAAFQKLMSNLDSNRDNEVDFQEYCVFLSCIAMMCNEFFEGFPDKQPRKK
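Test system: S100A4 monomer protein. Medium: HEPES buffer with Ca2+, pH 7.2. Reagent: fluorescent myosin IIA peptide, 5 nM. Compound dosing: single-point compound testing. Timing: 5 min between mix addition and reading. Benchmarks: DMSO neutral and TFP positive wells.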
ERAP1 inh = human ERAP1 aminopeptidase inhibitors, primary screen, biochemical, single point, plate reader | recombinant ERAP1, Leu-AMC fluorescence, 60 min | inhibition, % at 10.7 µM | AID 652197, 2013 | hit rate 0.15% among 340,000;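 active = mean replicate inhibition of at least 30%, or all replicates individually reaching that 30% level; inactive = mean below 30% and not every replicate reaching it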;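 note: 0% = neutral control wells and 100% = L-leucinethiol positive control wells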
Casp6 inh = human caspase-6 inhibitors, primary screen, biochemical, VEID-R110 fluorescence, single point, set 2. purified caspase-6, Z-VEID-R110 cleavage fluorescence. AID 686996, 2013. P55212. inhibition, % at 12.5 µM. hit rate 0.53% among 350,000;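 active = mean inhibition across replicates at least about 35%, with every replicate also reaching that limit, limit read from the data; inconclusive = only one of the two criteria met; inactive = neither criterion met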;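 note: 0% = median of neutral control wells and 100% = no fluorescence left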
Target sequence (P55212 24-179 limits assumed): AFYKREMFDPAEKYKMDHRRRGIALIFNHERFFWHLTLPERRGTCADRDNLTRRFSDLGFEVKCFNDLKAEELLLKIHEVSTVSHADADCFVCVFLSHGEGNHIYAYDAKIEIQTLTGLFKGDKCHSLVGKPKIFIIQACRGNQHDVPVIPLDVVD
Target sequence (P55212 194-293 limits assumed): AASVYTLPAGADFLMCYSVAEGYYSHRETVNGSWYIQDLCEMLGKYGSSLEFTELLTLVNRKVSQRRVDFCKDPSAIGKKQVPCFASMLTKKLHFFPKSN
* = called active by the depositor; ? = inconclusive; . = not tested or not shown; + = active, no number.

SMILES	PGC1a acetyl inh	ARNT TACC3 PPI	Ecoli rRNA inh	S100A4 inh HTS	ERAP1 inh	Casp6 inh
CCCNC(=O)N1[C@H](CO)[C@H](c2ccc(-c3ccccc3F)cc2)[C@@H]1C#N	-5	-6	-14	-5	-5	-1
OCCNC(=S)Nc1cc(Cl)cc(Cl)c1	-11	-1	-22*	-3	-7	1
CN(CCO)c1ccc(C=NNc2ccc([N+](=O)[O-])cc2S(=O)(=O)Nc2ccccc2C(=O)O)cc1	7	.	-14*	-11	-26	37*
COCC(=O)N1[C@@H]2c3ccc(-c4cccnc4)c(=O)n3C[C@@H]2[C@@H](CO)[C@@H]1C(=O)Nc1ccccc1	.	0	1	7	4	0
O=C(COc1cccnc1[N+](=O)[O-])N1N=C(c2ccc(Cl)cc2)CC1c1ccco1 (stereo not drawn)	-10	-5	-20*	1	2	-2
c1ccc(Cn2cc(CSc3ccccc3)nn2)cc1	9	-7	-33*	-20	2	1
COc1cccc2c1C(=O)c1c(O)c3c(c(O)c1C2=O)C[C@@](O)(C(C)=O)C[C@@H]3O[C@H]1C[C@H](N)[C@H](O)[C@H](C)O1	51*	17	25	+	21	-82
CC(=O)Nc1cccc(C(=O)OCc2ccccc2)c1	7	-4	.	.	.	.
c1ccc(CN2CCN(c3nc(-c4ccccn4)nc4ccccc34)CC2)cc1	-12	-3	.	.	.	.
COc1ccc(C(NC(=O)C2CCN(CCOc3ccc(Cl)cc3Cl)CC2)c2ccccc2C)cn1 (stereo not drawn)	.	.	-29*	-6	-2	-2
CN1CCN(C(c2cccnc2)c2ccc3cccnc3c2O)CC1 (stereo not drawn)	6	68*	.	.	.	.
CCCNC(=O)C[C@H]1CC[C@@H]2[C@@H](COc3ccc(NC(=O)c4ccc(C(F)(F)F)cc4)cc3C(=O)N2C)O1	-1	-2	-4	-2	1	0
C[C@@H]1CN([C@@H](C)CO)C(=O)Cc2cc(NC(=O)C3CC3)ccc2O[C@H]1CN(C)CC1CCCCC1	-2	-8	3	6	3	.
O=C(CSc1n[nH]c(-c2ccco2)n1)Nc1ccccc1F	.	-5	-2	-4	-4	46*
O=C(Nc1ccccc1F)N[C@@H]1CC[C@@H](CCNS(=O)(=O)c2ccc(Cl)cc2)O[C@H]1CO	-17	-2	-5	-1	1	0
CC(C)NC(=O)N(C)C[C@@H]1Oc2ccc(NS(=O)(=O)c3ccccc3)cc2C(=O)N([C@H](C)CO)C[C@@H]1C	-1	21	2	112*	1	1
O=C(c1ccc(CS(=O)Cc2ccccc2Cl)o1)N1CCN(c2cccc(Cl)c2)CC1 (stereo not drawn)	.	2	-2	-6	-2	5
CCCOc1ccc(/C(O)=C2/C(=O)C(=O)N(CCCn3ccnc3)C2c2ccco2)cc1 (stereo not drawn)	8	4	.	.	.	.
COc1ccc(-c2cc(=O)n(-c3nc4ccccc4[nH]3)[nH]2)cc1	-13	47*	.	.	.	.
Cc1ccc(S(=O)(=O)Oc2cccc(/C=N/Nc3ccc(C(=O)O)cc3)c2)cc1	-4	-2	-28*	5	2	11
C[C@@H]1CN([C@H](C)CO)C(=O)c2cc(NS(=O)(=O)c3ccc(Cl)cc3)ccc2O[C@H]1CN(C)S(=O)(=O)c1ccccc1	-12	-1	-2	.	.	.
Cc1cc(C(=O)N/N=C/c2ccccn2)n[nH]1	.	.	18	0	-2	-1
CN(c1ccccc1)S(=O)(=O)c1ccccc1Br	-6	-6	-38*	-1	0	-1
Cn1cnc(S(=O)(=O)N[C@@H]2C=C[C@@H](CC(=O)NCC3CCCCC3)O[C@H]2CO)c1	2	-7	-1	4	0	-1
C[C@@H]1CN([C@H](C)CO)C(=O)c2cc(NC(=O)CCCN(C)C)ccc2O[C@@H](C)CCCCO[C@H]1CN(C)Cc1ccccc1	-6	-7	2	1	-4	-1
SMILES	PGC1a acetyl inh	ARNT TACC3 PPI	Ecoli rRNA inh	S100A4 inh HTS	ERAP1 inh	Casp6 inh
COC(=O)c1ccc(N)cc1O	-5	.	.	.	.	.
C[C@@H](O)C#Cc1cnc2c(c1)C(=O)N([C@@H](C)CO)C[C@H](C)[C@H](CN(C)C(=O)Cc1ccncc1)O2	2	-4	1	0	1	-2
COc1cccc([C@@H]2CC=C(C(=O)O)[C@H](c3ccc(Cl)cc3)N2S(=O)(=O)c2ccc(C)cc2)c1	.	-1	-2	0	-1	3
Oc1ccc(CNc2ccccc2F)c2cccnc12	-5	49*	-15	-3	.	2
Cc1ccsc1C(=O)Nc1cc(Cl)ccc1-n1cncn1	61*	4	-6	4	-2	-8
O=C(CCl)N1N=C(c2ccco2)CC1c1ccco1 (stereo not drawn)	-5	-7	21	-21	0	60*
CC(C)[C@@H](CO)NC(=O)[C@H]1[C@@H](c2ccccc2)N(c2ccccc2)O[C@@H]1C	-9	.	.	1	-4	0
CCN1C(=O)[C@H]2[C@@H](c3ccc(C)cc3)N[C@]3(CCCN(Cc4ccc(Cl)cc4)C3=O)[C@H]2C1=O	-8	.	-20*	0	-4	9
COc1ccc(OCc2cn(CC(=O)c3ccc(O)cc3)nn2)cc1	-4	1	2	-2	-2	11
COc1ccc(N2CCN(C(CNC(=O)C(=O)NCCCn3ccnc3)c3ccco3)CC2)cc1 (stereo not drawn)	9	2	7	5	1	-7
CCOC(=O)c1sc(N2C(=O)C(O)=C(C(=O)c3ccco3)C2c2ccc([N+](=O)[O-])cc2)nc1C (stereo not drawn)	.	12	-18*	-14	4	11
CCCCC1(c2ccc(F)cc2)NC(=O)N(CC(=O)N2CCN(C(=O)c3ccco3)CC2)C1=O (stereo not drawn)	.	-7	10	4	4	46*
O=C(NC1CCCC1)N1CC2(C1)[C@@H](c1ccccc1)[C@@H](CO)N2CC1CCCC1	18	.	-3	-1	2	-1
Cc1noc(C)c1NC(=O)N(C)C[C@@H]1Oc2ccc(NS(=O)(=O)c3ccc(F)cc3)cc2CC(=O)N([C@H](C)CO)C[C@H]1C	1	-2	1	-7	0	-2
CC(=O)Nc1nc(NC(=O)C(Cl)(Cl)Cl)n(-c2ccccc2)n1	.	21	-23*	-1	.	-1
c1csc(CNc2ncnc3ccc(-c4ccoc4)cc23)c1	50*	1	10	2	-7	2
CCOc1ccc(CN(C)CC(=O)NCc2ccccc2Cl)cc1	-1	-4	-28*	-6	4	1
O=C1C(=C(c2ccccc2)N2CCOCC2)Cc2ccccc21	.	.	-22*	0	0	-1
